Results on five compounds are retold here after article PMC5656903 (Chemistry (Weinheim an Der Bergstrasse, Germany), 2017).

One may read the IC50 as the midpoint of a concentration-inhibition curve. High values mean a need for much substance, low ones inhibition by little substance.

The assay has as its target Human integrin αvβ3 receptor (Homo sapiens, UniProt P05106+P06756). It counts as binding. Conditions: for IC50: SD; for increase of IC50 compared to the free ligand 1: αvβ3, biotinylated vitronectin binding, from Table 1. In a few lines: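 Immobilized integrin αvβ3 incubated with test compound at graded concentrations (10−12 to 10−5) together with biotinylated vitronectin (1 μg mL−1); bound vitronectin measured. IC50 taken from the inhibition of vitronectin binding, reported as arithmetic mean ± SD of triplicate determinations.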

Chain of Human integrin αvβ3 receptor (P06756 31-992 limits assumed): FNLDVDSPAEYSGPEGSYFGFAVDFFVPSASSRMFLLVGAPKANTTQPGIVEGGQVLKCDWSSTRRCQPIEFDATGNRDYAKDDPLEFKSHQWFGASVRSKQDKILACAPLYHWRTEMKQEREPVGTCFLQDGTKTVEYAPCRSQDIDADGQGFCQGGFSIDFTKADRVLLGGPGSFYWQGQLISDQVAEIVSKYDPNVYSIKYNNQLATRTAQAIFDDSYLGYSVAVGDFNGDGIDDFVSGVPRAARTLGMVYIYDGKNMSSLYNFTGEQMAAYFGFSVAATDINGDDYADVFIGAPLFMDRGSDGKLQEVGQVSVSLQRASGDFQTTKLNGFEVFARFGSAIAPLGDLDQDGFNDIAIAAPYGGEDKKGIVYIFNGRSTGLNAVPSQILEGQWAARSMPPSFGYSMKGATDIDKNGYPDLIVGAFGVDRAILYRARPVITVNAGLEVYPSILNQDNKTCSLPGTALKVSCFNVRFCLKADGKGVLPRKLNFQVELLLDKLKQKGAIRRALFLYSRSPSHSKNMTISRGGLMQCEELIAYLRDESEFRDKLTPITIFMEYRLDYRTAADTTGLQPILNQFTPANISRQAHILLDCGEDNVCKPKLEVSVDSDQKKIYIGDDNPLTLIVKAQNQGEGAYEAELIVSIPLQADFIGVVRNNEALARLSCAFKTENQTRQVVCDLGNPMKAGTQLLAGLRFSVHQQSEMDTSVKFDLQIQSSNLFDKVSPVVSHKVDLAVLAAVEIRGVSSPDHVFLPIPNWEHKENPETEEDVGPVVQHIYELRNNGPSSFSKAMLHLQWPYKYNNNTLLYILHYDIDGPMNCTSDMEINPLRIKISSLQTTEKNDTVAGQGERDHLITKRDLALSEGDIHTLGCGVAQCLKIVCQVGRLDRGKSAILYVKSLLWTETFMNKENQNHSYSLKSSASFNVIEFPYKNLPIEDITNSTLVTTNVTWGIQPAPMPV
Chain of Human integrin αvβ3 receptor (P05106 27-718 limits assumed): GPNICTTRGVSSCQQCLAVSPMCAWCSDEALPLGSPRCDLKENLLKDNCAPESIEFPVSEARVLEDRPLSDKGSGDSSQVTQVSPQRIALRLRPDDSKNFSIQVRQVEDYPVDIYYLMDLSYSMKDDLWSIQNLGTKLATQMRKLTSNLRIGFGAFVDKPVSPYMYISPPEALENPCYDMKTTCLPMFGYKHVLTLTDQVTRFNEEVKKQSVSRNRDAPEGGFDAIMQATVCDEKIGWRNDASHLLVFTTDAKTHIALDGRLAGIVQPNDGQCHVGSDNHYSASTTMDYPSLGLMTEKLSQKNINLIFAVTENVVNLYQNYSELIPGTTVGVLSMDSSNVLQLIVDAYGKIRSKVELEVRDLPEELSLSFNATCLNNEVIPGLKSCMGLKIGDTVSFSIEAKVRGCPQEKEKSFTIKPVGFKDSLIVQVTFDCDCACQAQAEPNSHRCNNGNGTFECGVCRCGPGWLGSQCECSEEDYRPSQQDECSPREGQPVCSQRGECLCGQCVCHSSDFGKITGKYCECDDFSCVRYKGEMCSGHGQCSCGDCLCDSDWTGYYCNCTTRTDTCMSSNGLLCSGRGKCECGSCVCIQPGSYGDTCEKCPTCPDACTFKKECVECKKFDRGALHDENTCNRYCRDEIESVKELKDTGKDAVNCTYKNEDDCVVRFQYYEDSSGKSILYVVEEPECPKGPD

Take `CC(=O)O[C@H]1C(=O)[C@@]2(C)[C@H]([C@H](OC(=O)c3ccccc3)[C@]3(O)C[C@H](OC(=O)[C@H](OC(=O)N(C)CCN(C)C(=O)OCc4ccc(NC(=O)[C@H](C)NC(=O)[C@@H](NC(=O)CCc5cn(CCOCCOCCOCCOCC(=O)NCc6ccc(CN7C(=O)[C@H]8CC(=O)N[C@@H](CCCNC(=N)N)C(=O)NCC(=O)N[C@@H](CC(=O)O)C(=O)NC[C@H]7C(=O)N8)cc6)nn5)C(C)C)cc4)[C@@H](NC(=O)c4ccccc4)c4ccccc4)C(C)=C1C3(C)C)[C@]1(OC(C)=O)CO[C@@H]1C[C@@H]2O` [compound 5, cyclo[DKP‐RGD]‐Val‐Ala‐PTX (aliphatic scaffold)]: 14.8 ± 3.9 nM corresponded to half-maximal inhibition (IC50) and the “increase of IC50 compared to the free ligand 1” value is reported as 3 fold.

On to `CC(=O)O[C@H]1C(=O)[C@@]2(C)[C@H]([C@H](OC(=O)c3ccccc3)[C@]3(O)C[C@H](OC(=O)[C@H](OC(=O)N(C)CCN(C)C(=O)OCc4ccc(NC(=O)[C@H](C)NC(=O)[C@@H](NC(=O)c5ccc(OCc6cn(CCOCCOCCOCCOCC(=O)NCc7ccc(CN8C(=O)[C@H]9CC(=O)N[C@@H](CCCNC(=N)N)C(=O)NCC(=O)N[C@@H](CC(=O)O)C(=O)NC[C@H]8C(=O)N9)cc7)nn6)cc5)C(C)C)cc4)[C@@H](NC(=O)c4ccccc4)c4ccccc4)C(C)=C1C3(C)C)[C@]1(OC(C)=O)CO[C@@H]1C[C@@H]2O` [compound 6, cyclo[DKP‐RGD]‐Val‐Ala‐PTX (aromatic scaffold)], for which the IC50 is 27.3 ± 9.8 nM and the “increase of IC50 compared to the free ligand 1” value is on record as 6 fold.

With `CC(=O)O[C@H]1C(=O)[C@@]2(C)[C@H]([C@H](OC(=O)c3ccccc3)[C@]3(O)C[C@H](OC(=O)[C@H](OC(=O)N(C)CCN(C)C(=O)OCc4ccc(NC(=O)[C@H](C)NC(=O)[C@@H](NC(=O)Cc5cc(OCc6cn(CCOCCOCCOCCOCC(=O)NCc7ccc(CN8C(=O)[C@H]9CC(=O)N[C@@H](CCCNC(=N)N)C(=O)NCC(=O)N[C@@H](CC(=O)O)C(=O)NC[C@H]8C(=O)N9)cc7)nn6)cc(OCc6cn(CCOCCOCCOCCOCC(=O)NCc7ccc(CN8C(=O)[C@H]9CC(=O)N[C@@H](CCCNC(=N)N)C(=O)NCC(=O)N[C@@H](CC(=O)O)C(=O)NC[C@H]8C(=O)N9)cc7)nn6)c5)C(C)C)cc4)[C@@H](NC(=O)c4ccccc4)c4ccccc4)C(C)=C1C3(C)C)[C@]1(OC(C)=O)CO[C@@H]1C[C@@H]2O` [compound 7, (cyclo[DKP‐RGD])2‐Val‐Ala‐PTX], the half-inhibitory concentration (IC50) is 4 ± 0.1 nM.

The compound `CC(=O)O[C@H]1C(=O)[C@@]2(C)[C@H]([C@H](OC(=O)c3ccccc3)[C@]3(O)C[C@H](OC(=O)[C@H](OC(=O)N(C)CCN(C)C(=O)OCc4ccc(NC(=O)[C@H](C)NC(=O)[C@@H](NC(=O)Cc5cc(OCCNC(=O)Cc6cc(OCc7cn(CCOCCOCCOCCOCC(=O)NCc8ccc(CN9C(=O)[C@H]%10CC(=O)N[C@@H](CCCNC(=N)N)C(=O)NCC(=O)N[C@@H](CC(=O)O)C(=O)NC[C@H]9C(=O)N%10)cc8)nn7)cc(OCc7cn(CCOCCOCCOCCOCC(=O)NCc8ccc(CN9C(=O)[C@H]%10CC(=O)N[C@@H](CCCNC(=N)N)C(=O)NCC(=O)N[C@@H](CC(=O)O)C(=O)NC[C@H]9C(=O)N%10)cc8)nn7)c6)cc(OCCNC(=O)c6ccc(OCc7cn(CCOCCOCCOCCOCC(=O)NCc8ccc(CN9C(=O)[C@H]%10CC(=O)N[C@@H](CCCNC(=N)N)C(=O)NCC(=O)N[C@@H](CC(=O)O)C(=O)NC[C@H]9C(=O)N%10)cc8)nn7)cc6)c5)C(C)C)cc4)[C@@H](NC(=O)c4ccccc4)c4ccccc4)C(C)=C1C3(C)C)[C@]1(OC(C)=O)CO[C@@H]1C[C@@H]2O` [compound 8, (cyclo[DKP‐RGD])3‐Val‐Ala‐PTX] yielded an IC50 of 1.2 ± 0.5 nM.

`CC(=O)O[C@H]1C(=O)[C@@]2(C)[C@H]([C@H](OC(=O)c3ccccc3)[C@]3(O)C[C@H](OC(=O)[C@H](OC(=O)N(C)CCN(C)C(=O)OCc4ccc(NC(=O)[C@H](C)NC(=O)[C@@H](NC(=O)Cc5cc(OCCNC(=O)Cc6cc(OCc7cn(CCOCCOCCOCCOCC(=O)NCc8ccc(CN9C(=O)[C@H]%10CC(=O)N[C@@H](CCCNC(=N)N)C(=O)NCC(=O)N[C@@H](CC(=O)O)C(=O)NC[C@H]9C(=O)N%10)cc8)nn7)cc(OCc7cn(CCOCCOCCOCCOCC(=O)NCc8ccc(CN9C(=O)[C@H]%10CC(=O)N[C@@H](CCCNC(=N)N)C(=O)NCC(=O)N[C@@H](CC(=O)O)C(=O)NC[C@H]9C(=O)N%10)cc8)nn7)c6)cc(OCCNC(=O)Cc6cc(OCc7cn(CCOCCOCCOCCOCC(=O)NCc8ccc(CN9C(=O)[C@H]%10CC(=O)N[C@@H](CCCNC(=N)N)C(=O)NCC(=O)N[C@@H](CC(=O)O)C(=O)NC[C@H]9C(=O)N%10)cc8)nn7)cc(OCc7cn(CCOCCOCCOCCOCC(=O)NCc8ccc(CN9C(=O)[C@H]%10CC(=O)N[C@@H](CCCNC(=N)N)C(=O)NCC(=O)N[C@@H](CC(=O)O)C(=O)NC[C@H]9C(=O)N%10)cc8)nn7)c6)c5)C(C)C)cc4)[C@@H](NC(=O)c4ccccc4)c4ccccc4)C(C)=C1C3(C)C)[C@]1(OC(C)=O)CO[C@@H]1C[C@@H]2O` [compound 9, (cyclo[DKP‐RGD])4‐Val‐Ala‐PTX] returned an IC50 of 1.3 ± 0.3 nM.
